Source: PubChem BioAssay
Insulin prom up: MIN6 insulin promoter up-regulation. MIN6 insulin promoter-GFP reporter, high-content imaging; stronger effect = higher value. z-score at 5 µM. actives 0.3% (n = 190,000);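 active = z-score above 3 at 5 µM with at least 500 cells counted in the well; inconclusive = wells under 500 cells, flagged as cytotoxic or low count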
b-catenin transl: alters nuclear translocation of beta-catenin in HeLa cells | nuclear translocation activity, % at 5 µM | actives 0.3% (n = 190,000) | immunofluorescence imaging;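 active = nuclear translocation activity above 50% at 5 µM, with a well cell count of 50 or more; inconclusive = wells under 50 cells across six images, flagged as toxic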;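 note: per-cell ratio of nuclear to cytoplasmic median beta-catenin stain intensity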
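System: Human HeLa cells, endogenous beta-catenin | Compound dosing: 5 µM primary, 0.02–20 µM confirmation | Timing: 24 h compound exposure at 37°C, 5% CO2 | Measured by: Fluorescence imaging of beta-catenin antibody stain plus DAPI | Read-out basis: % activation of per-cell nuclear versus cytoplasmic median beta-catenin signal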
MT stabilizer: stabilizes microtubules in HeLa cells | HeLa tubulin immunostaining HCS, 24 h; share of cells brighter than vehicle mean+2SD | % tubulin-high responders, % at 10 µM | actives 0.83% (n = 200,000) | AID 2205;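 active = plate Z-score above 3 for both tubulin-high and condensed-nucleus cell shares, with cell loss under 80%, at 10 µM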;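 note: anti alpha tubulin signal scored within the nucleus-defined area of each cell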
Autophagy HCS: modulators of autophagy | MEF GFP-LC3 puncta imaging; test concentration mostly 10 µM | calls only at 10 µM (by protocol) | actives 0.98% (n = 190,000) | AID 463193;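 active = percentage of spot-positive cells more than 3 SD above its plate mean, without a fluorescence outlier flag or 80% toxicity; inconclusive = no clear call, values can overlap the other calls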
A number is an active result. In the library only some 1.9% were active in any assay of this set; here they are far more common.

Screening COc1ccc(-c2[nH]ncc2N=Nc2ccccc2)cc1 returned Insulin prom up inactive, b-catenin transl 89.4, MT stabilizer 18.9 and Autophagy HCS inactive.
Screening COc1cc(SC)ccc1C(=O)N1CCN(c2ccccc2OC)CC1 returned Insulin prom up inactive, b-catenin transl 50, MT stabilizer 23 and Autophagy HCS inactive.
Screening CCCN(CCC)CCNC(=O)C1c2ccccc2C(=O)N(CCOC)C1c1ccc(F)cc1 (stereo not drawn) returned Insulin prom up inactive, b-catenin transl inactive, MT stabilizer inactive and Autophagy HCS inactive.
Screening Cc1ccc(S(=O)(=O)NC(=O)N(C)C2CCCCC2)cc1 returned b-catenin transl inactive.
COC(=O)CSC1=C(C#N)C(c2ccccc2)CC(=O)N1 (stereo not drawn) was read as Insulin prom up inactive, MT stabilizer inactive and Autophagy HCS inactive.
`CCOC(=O)c1cccc(P(C)(C)=O)c1` gave Insulin prom up inactive, b-catenin transl inactive, MT stabilizer inactive and Autophagy HCS inactive.
`O=C1/C(=C/c2ccncc2)CCC/C1=C\c1ccncc1` gave Insulin prom up inconclusive, MT stabilizer 30.7 and Autophagy HCS active.
Screening O/C(=C\c1ccc2ccccc2n1)c1ccc(O)cc1O returned Insulin prom up inactive, b-catenin transl inactive, MT stabilizer inactive and Autophagy HCS inactive.
Screening C/C(CC(C)(C)C1CCCCC1)=N\NC(N)=S returned Insulin prom up inactive, MT stabilizer inactive and Autophagy HCS inactive.
`COc1ccc(N=CC2=C(O)CC(c3ccccc3)CC2=O)c(OC)c1` (stereo not drawn) gave Insulin prom up inactive, MT stabilizer 27.1 and Autophagy HCS inactive.
`Nc1cc(-c2cccc(Br)c2)nn1Cc1ccccc1` gave Insulin prom up inactive, b-catenin transl inactive, MT stabilizer inactive and Autophagy HCS active.
`CSc1nnc(-c2sc3cc(C(F)(F)F)cnc3c2-c2ccccc2)n1C` gave Insulin prom up inactive, MT stabilizer 40.4 and Autophagy HCS inactive.
For Cc1cc(C)nc(SCc2ccc(C(=O)N/N=C/C3CCCCC3)cc2)n1 the results were Insulin prom up inactive, b-catenin transl inactive, MT stabilizer inactive and Autophagy HCS active.
For Cc1cc(C)c(-c2csc(NC(=O)c3cc([N+](=O)[O-])ccc3N3CCOCC3)n2)c(C)c1 the results were Insulin prom up inactive, MT stabilizer inactive and Autophagy HCS inactive.
For Cc1ccc(C)c(CSc2nc3[nH]ncc3c(=O)[nH]2)c1 the results were Insulin prom up inactive, b-catenin transl inactive, MT stabilizer 23 and Autophagy HCS inactive.
For CCCC(=O)Nc1sc(C(=O)Nc2cccc(N)c2)c(C)c1C(=O)OC the results were Insulin prom up inactive, b-catenin transl inactive, MT stabilizer inactive and Autophagy HCS inactive.
Screening CCOC(=O)/C(=C\c1ccc([N+](=O)[O-])o1)NC(=O)c1ccccc1 returned Insulin prom up inactive, MT stabilizer inactive and Autophagy HCS active.
Screening CCC(=NCCc1c(C)[nH]c2ccc(C)cc12)C1=C(O)CC(c2ccccc2)CC1=O (stereo not drawn) returned b-catenin transl 135.3, MT stabilizer 15.5 and Autophagy HCS inactive.
CCN(CC)CCn1c2ccccc2c2cnc(N)c(C#N)c21 was read as Insulin prom up inactive, b-catenin transl inactive, MT stabilizer inactive and Autophagy HCS active.
For CCCC/C(O)=C1\C(=O)CC(C)(C)CC1=Nc1ccccc1OC the results were b-catenin transl inactive, MT stabilizer inactive and Autophagy HCS inactive.
`COc1ccc(N2C(=O)C3CCCN3C2c2ccc(C)o2)cc1` (stereo not drawn) gave Insulin prom up inactive, b-catenin transl inactive, MT stabilizer inactive and Autophagy HCS inactive.
Screening Cc1ccc(S(=O)(=O)NCCCNC(=O)N2CCOCC2)cc1 returned Insulin prom up inactive, b-catenin transl inactive, MT stabilizer inactive and Autophagy HCS active.
For CCOc1ccc(-n2c(C)cc(C(=O)CCl)c2C)cc1 the results were Insulin prom up inactive, b-catenin transl inactive, MT stabilizer inactive and Autophagy HCS active.
For CCOC(=O)Cc1csc(NS(=O)(=O)c2ccc(C(F)(F)F)cc2)n1 the results were b-catenin transl inactive.
`CCOc1ncccc1C(=O)OCc1ccc(C(=O)OC)cc1` gave Insulin prom up inactive, b-catenin transl 68, MT stabilizer 18 and Autophagy HCS inactive.
